Data taken from ChEMBL document CHEMBL4038305, “Benzoxaborole Antimalarial Agents. Part 5. Lead Optimization of Novel Amide Pyrazinyloxy Benzoxaboroles and Identification of a Preclinical Candidate” (J Med Chem, 2017).

Experiments:
Plasmodium berghei [1] = assay: Antimalarial activity against Plasmodium berghei infected in Swiss Webster mouse assessed as mouse survival rate at 1.2 mg/kg administered once daily via oral gavage for 4 consecutive days beginning 1 hr after infection measured on day 7 post infection relative to control; format: functional
Method in brief: (§1)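 Mice given an intraperitoneal injection of P. berghei-infected erythrocytes taken from a previously infected animal. Oral dosing once daily for 4 consecutive days, starting 1 h after infection. Vehicle: polyethylene glycol 300/propylene glycol/water (weight ratio 55/25/20). Percent survival recorded daily from day 4 to day 20. Chloroquine 30 mg/kg and vehicle-only groups served as controls.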

Plasmodium berghei [2] = assay: Antimalarial activity against Plasmodium berghei infected in Swiss Webster mouse assessed as mouse survival rate at 100 mg/kg administered once daily via oral gavage for 4 consecutive days beginning 1 hr after infection measured on day 5 post infection relative to control; format: functional; method in brief: as §1
Plasmodium berghei [3] = assay: Antimalarial activity against Plasmodium berghei infected in Swiss Webster mouse assessed as mouse survival rate at 33 mg/kg administered once daily via oral gavage for 4 consecutive days beginning 1 hr after infection measured on day 10 post infection relative to control; format: functional
Method in brief: (§2)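 P. berghei-infected erythrocytes taken from a previously infected mouse were injected intraperitoneally. Oral dosing, once daily for 4 consecutive days, began 1 h after infection, in polyethylene glycol 300/propylene glycol/water (55/25/20 by weight). Chloroquine at 30 mg/kg was the positive control, with a vehicle-only group. Percent survival was recorded daily from day 4 to day 20.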

Plasmodium berghei [4] = assay: Antimalarial activity against Plasmodium berghei infected in Swiss Webster mouse assessed as mouse survival rate at 1.2 mg/kg administered once daily via oral gavage for 4 consecutive days beginning 1 hr after infection measured on day 5 post infection relative to control; format: functional; method in brief: as §1
[5] = Cmax in CD1 mouse plasma at 5 mg/kg, po via gavage by HPLC/MS analysis; format: ADME, organism-based; set-up: dose 5 mg/kg, route oral
Method in brief: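 Female CD-1 mice, male SD rats and beagle dogs received 5 mg/kg either iv or by oral gavage. Vehicle was PEG 300/propylene glycol/water (55/25/20, pH 6). Blood was sampled and drug measured by HPLC-MS/MS.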

Plasmodium berghei [6] = assay: Antimalarial activity against Plasmodium berghei infected in Swiss Webster mouse assessed as mouse survival rate at 33 mg/kg administered once daily via oral gavage for 4 consecutive days beginning 1 hr after infection measured on day 9 post infection relative to control; format: functional; method in brief: as §2
Plasmodium berghei [7] = assay: Antimalarial activity against Plasmodium berghei infected in Swiss Webster mouse assessed as mouse survival rate at 11 mg/kg administered once daily via oral gavage for 4 consecutive days beginning 1 hr after infection measured on day 6 post infection relative to control; format: functional; method in brief: as §2
Plasmodium berghei [8] = assay: Antimalarial activity against Plasmodium berghei infected in Swiss Webster mouse assessed as mouse survival rate at 33 mg/kg administered once daily via oral gavage for 4 consecutive days beginning 1 hr after infection measured on day 6 post infection relative to control; format: functional; method in brief: as §2
Plasmodium berghei [9] = assay: Antimalarial activity against Plasmodium berghei infected in Swiss Webster mouse assessed as mouse survival rate at 33 mg/kg administered once daily via oral gavage for 4 consecutive days beginning 1 hr after infection measured on day 7 post infection relative to control; format: functional; method in brief: as §2
[10] = Oral bioavailability in CD1 mouse at 5 mg/kg by HPLC/MS analysis; format: ADME, organism-based; settings: in vivo
Method in brief: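 Female CD-1 mice, male SD rats or beagle dogs given 5 mg/kg by iv injection or oral gavage. Formulation was PEG300/propylene glycol/water 55/25/20, pH 6. Blood samples analysed by HPLC–MS/MS; parameters include AUC0-inf extrapolated to infinity and terminal half-life.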

Plasmodium berghei [11] = assay: Antimalarial activity against Plasmodium berghei infected in Swiss Webster mouse assessed as mouse survival rate administered once daily via oral gavage for 4 consecutive days beginning 1 hr after infection measured on day 4 post infection; format: functional; method in brief: as §1
Plasmodium berghei [12] = assay: Antimalarial activity against Plasmodium berghei infected in Swiss Webster mouse assessed as mouse survival rate at 0.4 mg/kg administered once daily via oral gavage for 4 consecutive days beginning 1 hr after infection measured on day 6 post infection relative to control; format: functional; method in brief: as §1
Plasmodium berghei [13] = assay: Antimalarial activity against Plasmodium berghei infected in Swiss Webster mouse assessed as mouse survival rate at 3.7 mg/kg administered once daily via oral gavage for 4 consecutive days beginning 1 hr after infection measured on day 6 post infection relative to control; format: functional; method in brief: as §2
Plasmodium berghei [14] = assay: Antimalarial activity against Plasmodium berghei infected in Swiss Webster mouse assessed as mouse survival rate at 11 mg/kg administered once daily via oral gavage for 4 consecutive days beginning 1 hr after infection measured on day 5 post infection relative to control; format: functional; method in brief: as §2
Plasmodium berghei [15] = assay: Antimalarial activity against Plasmodium berghei infected in Swiss Webster mouse assessed as mouse survival rate at 11 mg/kg administered once daily via oral gavage for 4 consecutive days beginning 1 hr after infection measured on day 7 post infection relative to control; format: functional; method in brief: as §2
Plasmodium berghei [16] = assay: Antimalarial activity against Plasmodium berghei infected in Swiss Webster mouse assessed as mouse survival rate at 11 mg/kg administered once daily via oral gavage for 4 consecutive days beginning 1 hr after infection measured on day 4 post infection relative to control; format: functional; method in brief: as §2
Plasmodium berghei [17] = assay: Antimalarial activity against Plasmodium berghei infected in Swiss Webster mouse assessed as mouse survival rate at 33 mg/kg administered once daily via oral gavage for 4 consecutive days beginning 1 hr after infection measured on day 5 post infection relative to control; format: functional; method in brief: as §2
Plasmodium berghei [18] = assay: Antimalarial activity against Plasmodium berghei infected in Swiss Webster mouse assessed as mouse survival rate at 100 mg/kg administered once daily via oral gavage for 4 consecutive days beginning 1 hr after infection measured on day 6 post infection relative to control; format: functional; method in brief: as §1
Plasmodium berghei [19] = assay: Antimalarial activity against Plasmodium berghei infected in Swiss Webster mouse assessed as mouse survival rate at 100 mg/kg administered once daily via oral gavage for 4 consecutive days beginning 1 hr after infection measured on day 7 post infection relative to control; format: functional; method in brief: as §1
Plasmodium berghei [20] = assay: Antimalarial activity against Plasmodium berghei infected in Swiss Webster mouse assessed as mouse survival rate at 100 mg/kg administered once daily via oral gavage for 4 consecutive days beginning 1 hr after infection measured on day 12 post infection relative to control; format: functional; method in brief: as §1
Plasmodium berghei [21] = assay: Antimalarial activity against Plasmodium berghei infected in Swiss Webster mouse assessed as mouse survival rate at 200 mg/kg administered once daily via oral gavage for 4 consecutive days beginning 1 hr after infection measured on day 9 post infection relative to control; format: functional; method in brief: as §2
[22] = Metabolic stability in rat hepatocytes at 22 uM after 44 hrs; format: ADME, cell-based, Hepatocyte
Plasmodium berghei [23] = assay: Antimalarial activity against Plasmodium berghei infected in Swiss Webster mouse assessed as mouse survival rate at 33 mg/kg administered once daily via oral gavage for 4 consecutive days beginning 1 hr after infection measured on day 12 post infection relative to control; format: functional; method in brief: as §2
Plasmodium berghei [24] = assay: Antimalarial activity against Plasmodium berghei infected in Swiss Webster mouse assessed as mouse survival rate at 0.1 mg/kg administered once daily via oral gavage for 4 consecutive days beginning 1 hr after infection measured on day 5 post infection relative to control; format: functional; method in brief: as §1
Plasmodium berghei [25] = assay: Antimalarial activity against Plasmodium berghei infected in Swiss Webster mouse assessed as mouse survival rate at 100 mg/kg administered once daily via oral gavage for 4 consecutive days beginning 1 hr after infection measured on day 13 post infection relative to control; format: functional; method in brief: as §1
Plasmodium berghei [26] = assay: Antimalarial activity against Plasmodium berghei infected in Swiss Webster mouse assessed as mouse survival rate at 0.1 mg/kg administered once daily via oral gavage for 4 consecutive days beginning 1 hr after infection measured on day 6 post infection relative to control; format: functional; method in brief: as §1

Row | SMILES | survival at 1.2 mg/kg (Plasmodium berghei [1]) | survival at 100 mg/kg (Plasmodium berghei [2]) | survival at 33 mg/kg (Plasmodium berghei [3]) | survival at 1.2 mg/kg (Plasmodium berghei [4]) | Cmax [5] | survival at 33 mg/kg (Plasmodium berghei [6]) | survival at 11 mg/kg (Plasmodium berghei [7]) | survival at 33 mg/kg (Plasmodium berghei [8]) | survival at 33 mg/kg (Plasmodium berghei [9]) | bioavailability [10] | ED90 (Plasmodium berghei [11]) | survival at 0.4 mg/kg (Plasmodium berghei [12]) | survival at 3.7 mg/kg (Plasmodium berghei [13]) | survival at 11 mg/kg (Plasmodium berghei [14]) | survival at 11 mg/kg (Plasmodium berghei [15]) | survival at 11 mg/kg (Plasmodium berghei [16]) | survival at 33 mg/kg (Plasmodium berghei [17]) | survival at 100 mg/kg (Plasmodium berghei [18]) | survival at 100 mg/kg (Plasmodium berghei [19]) | survival at 100 mg/kg (Plasmodium berghei [20]) | further results
1 | Cc1c(Oc2cnc(C(=O)N[C@@H](CO)CC(F)(F)F)cn2)ccc2c1B(O)OC2 | 0% | 100% | 60% | 100% | 2.1 µg/mL | 100% | 100% | 100% | 100% | 64% | 7.3 mg/kg | 100% | 100% | 100% | 0% | 100% | 100% | 100% | 100% | – | –
2 | Cc1c(Oc2cnc(C(=O)NC(C)CO)cn2)ccc2c1B(O)OC2 (configuration not stated) | – | 100% | – | – | 3.8 µg/mL | – | 40% | 100% | 100% | 85% | 44.3 mg/kg | – | – | 40% | 40% | 100% | 100% | 100% | 100% | 0% | –
3 | CCC1(O)CN(C(=O)c2cnc(Oc3ccc4c(c3C)B(O)OC4)cn2)C1 | 0% | 100% | 20% | 100% | – | 80% | 100% | 100% | 100% | – | 4.8 mg/kg | 100% | 100% | 100% | 40% | 100% | 100% | 100% | 100% | 100% | survival at 200 mg/kg (Plasmodium berghei [21]): 100%; Stability [22]: Stable; survival at 33 mg/kg (Plasmodium berghei [23]): 20%; survival at 0.1 mg/kg (Plasmodium berghei [24]): 100%; survival at 100 mg/kg (Plasmodium berghei [25]): 100%; survival at 0.1 mg/kg (Plasmodium berghei [26]): 100%
4 | Cc1c(Oc2cnc(C(=O)N3CC(O)(C4CC4)C3)cn2)ccc2c1B(O)OC2 | 0% | 100% | 40% | 100% | – | 100% | 100% | 100% | 100% | – | 10.3 mg/kg | 100% | 100% | 100% | 0% | 100% | 100% | 100% | 100% | 100% | Stability [22]: Stable; survival at 33 mg/kg (Plasmodium berghei [23]): 40%; survival at 0.1 mg/kg (Plasmodium berghei [24]): 100%; survival at 100 mg/kg (Plasmodium berghei [25]): 100%; survival at 0.1 mg/kg (Plasmodium berghei [26]): 100%
5 | Cc1c(Oc2cnc(C(=O)NCCO)cn2)ccc2c1B(O)OC2 | 0% | 100% | – | 100% | 4.3 µg/mL | – | 100% | 100% | 0% | 94% | 56.1 mg/kg | – | 100% | 100% | 0% | 100% | 100% | 100% | 80% | – | survival at 200 mg/kg (Plasmodium berghei [21]): 80%
6 | CCC[C@H](CO)NC(=O)c1cnc(Oc2ccc3c(c2C)B(O)OC3)cn1 | 0% | 100% | – | 100% | 4 µg/mL | 0% | 100% | 100% | 100% | 103% | 11.7 mg/kg | – | 100% | 100% | 0% | 100% | 100% | 100% | 100% | 20% | survival at 200 mg/kg (Plasmodium berghei [21]): 100%; survival at 100 mg/kg (Plasmodium berghei [25]): 20%
